The list is not random: actives were taken first. Their share in the collection is about 2.8%.
RAM network inh – yeast RAM network inhibition; inhibition, % at 50 µM; S. cerevisiae dse1pr::URA3 reporter, 5-FOA growth OD615, 2 d; analog-sensitive cbk1-as2 kinase mutant strain; AID 868; hit rate 1.8% among 190,000;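 active = inhibition above a set limit, 3 SD over mean compound inhibition, cut at about 8.4% in these data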;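 also: inhibition rescues growth on 5-FOA so higher OD means more RAM inhibition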
TNAP inh hiacc – TNAP (human) inhibition, high acceptor. hit rate 0.03% among 200,000. purified TNAP, CDP-star luminescence, 1 M DEA. P05186. AID 1135. inhibition, % at 20 µM;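 active = over 50% inhibition of tissue-nonspecific alkaline phosphatase at 20 µM in the single-dose screen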
Target sequence (P05186 whole entry, looked up): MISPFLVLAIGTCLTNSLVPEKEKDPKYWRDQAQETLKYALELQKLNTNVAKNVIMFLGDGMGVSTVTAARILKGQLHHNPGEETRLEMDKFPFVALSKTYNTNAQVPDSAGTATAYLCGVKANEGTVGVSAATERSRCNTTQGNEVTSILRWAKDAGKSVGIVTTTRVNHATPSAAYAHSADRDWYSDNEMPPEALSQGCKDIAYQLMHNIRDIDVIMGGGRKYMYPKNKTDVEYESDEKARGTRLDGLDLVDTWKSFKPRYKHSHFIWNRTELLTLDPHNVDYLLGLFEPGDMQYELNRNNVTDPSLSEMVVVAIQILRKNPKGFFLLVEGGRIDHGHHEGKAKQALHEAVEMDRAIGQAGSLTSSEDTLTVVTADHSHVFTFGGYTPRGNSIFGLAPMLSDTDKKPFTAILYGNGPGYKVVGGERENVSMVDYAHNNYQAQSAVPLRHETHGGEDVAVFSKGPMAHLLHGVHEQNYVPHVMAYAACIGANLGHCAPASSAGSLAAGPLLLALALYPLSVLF
Yeast life ext – extends the lifespan of yeast; S. cerevisiae growth with nicotinamide, OD615; deaD strain in restrictive glucose medium; inhibition of the nicotinamide effect, % at 10 µM; hit rate 0.68% among 130,000;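 active = inhibition above a set limit, placed 3 SD over the median of all compounds, cut at about 26% in these data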
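Measured by: optical density (absorbance) at 615 nm; System: modified budding yeast, DeaD strain; Medium: restrictive CSMM-D dextrose medium; Timing: 4 h preincubation then 48 h treatment at 30 °C.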
TNAP act hiacc – increases human TNAP activity under high phosphate acceptor concentration | AID 1136 | P05186 | 200,000 tested, under 10 active | activation factor at 20 µM | purified TNAP, CDP-star luminescence, 1 M DEA, 30 min; stronger effect = higher value; 0 = EDTA background, 1 = DMSO-only activity;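 active = activation factor at least 2 at 20 µM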
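Measured by: Luminescent substrate turnover signal | Test system: Human TNAP | Input: TNAP 1/800 final | Dosing: 20 µM single point | Schedule: 30 min, room temperature | Controls: EDTA wells as negative control, DMSO wells as positive control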
TNAP inh no acc – TNAP (human) inhibition, acceptor-free conditions; hit rate 0.26% among 200,000; inhibition, % at 20 µM; P05186; purified TNAP, CDP-star luminescence, 30 min;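 active = tissue-nonspecific alkaline phosphatase inhibition above about 50% at 20 µM in the single-dose screen, limit read from the data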
BB579 growth dn – yeast BB579 growth reduction in restrictive medium | S. cerevisiae BB579 growth, OD615, 48 h | inhibition, % at 10 µM | hit rate 0.51% among 140,000 | AID 804;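 active = inhibition above a set limit, 3 SD over the mean compound inhibition, cut at about 44% in these data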
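Test system: S. cerevisiae DeaD strain BB579 yeast; Medium: restrictive CSMM-D medium; Compound: one dose, 10 µM compound with 0.25% DMSO; Incubation: 4 h cell preincubation, 48 h compound exposure, 30 °C humidified; Signal: OD at 615 nm; Benchmarks: amphotericin B at 10 µg/mL as positive control.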
Of the large screens only hits and unclear results are named; the others gave an inactive call.

CCOC(=O)CSc1ccc(S(=O)(=O)N2CCC(C)CC2)cc1[N+](=O)[O-]	RAM network inh 10.6
C=CCn1c(=O)c(C(=O)NCCc2ccccc2)c(O)c2ccccc21	RAM network inh 10, Yeast life ext 29
C/C(=N/N1CCN(c2ccccn2)CC1)c1cccc([N+](=O)[O-])c1	none
Nc1ccc(SC(F)(F)F)cc1C(=O)c1ccccc1	BB579 growth dn 57
COC(=O)C1=C(C(=O)OC)C(c2ccccc2O)c2sc(=O)[nH]c2S1 (stereo unspecified)	Yeast life ext 45
COCC(=O)n1nc(-c2ccccc2)nc1NCc1cccs1	TNAP inh no acc 54 (no result: Yeast life ext, BB579 growth dn)
Cc1cccc(C)c1NC(=O)c1sccc1SCc1cccc(C(F)(F)F)c1	RAM network inh 11
CC(=O)c1ccc(Oc2ccc(C(=O)c3ccc(C)c(C)c3)cc2[N+](=O)[O-])cc1	none
Cn1c(N2CCOCC2)c(/C=N/OC(=O)c2cccnc2Cl)c2ccccc21	none (no result: Yeast life ext, BB579 growth dn)
Cc1ccc(C(=O)/C=C/c2ccc(-c3ccc(C)cc3)o2)cc1	Yeast life ext 28
COc1cc2nc(CN3CCC(C(O)(c4ccccc4)c4ccccc4)CC3)[nH]c(=O)c2cc1OC	none (no result: Yeast life ext, BB579 growth dn)
CCC(C)(C)C(=O)Nc1cccc(Cl)c1C	none (no result: Yeast life ext, BB579 growth dn)
O=C(/C=C/c1ccc([N+](=O)[O-])cc1)Nc1ncc([N+](=O)[O-])s1	none (no result: Yeast life ext, BB579 growth dn)
O=C(N/N=C/c1coc2ccccc2c1=O)c1cn(-c2ccccc2)nc1-c1ccccc1	Yeast life ext 27.6
CN(C)/C=C/c1oc2ccc(O)cc2c1[N+](=O)[O-]	TNAP inh hiacc 52 (no result: Yeast life ext, BB579 growth dn)
C/C(=N\Nc1ccc([N+](=O)[O-])cc1[N+](=O)[O-])C(C)C(C)C (stereo unspecified)	RAM network inh 9.6 (no result: Yeast life ext, BB579 growth dn)
CC(C)CCn1c(O)c(N=Nc2ccccn2)c2ccccc21	none
CC(=O)O/N=C/c1c(N2CCOCC2)n(C)c2ccccc12	BB579 growth dn 78.7
CC(C)COc1ccc(-c2cc(C(=O)NN)[nH]n2)cc1	none
CCCCCCN1N=C(C)C(C(=O)c2ccc(Cl)cc2)C1=O (stereo unspecified)	BB579 growth dn 87
FC(F)(F)c1ccc(C2NCCc3sccc32)cc1 (stereo unspecified)	none (no result: Yeast life ext, BB579 growth dn)
CCOC(=O)CC(=O)CSc1ncnc2c1oc1ccccc12	none
C#CCNC(=O)C1=C[C@H](c2ccc(C(F)(F)F)cc2)[C@@H](CCCO)[C@H](OCC)O1	none (no result: Yeast life ext, BB579 growth dn)
CCOC(=O)C1CCN(c2ccc([N+](=O)[O-])c(C(C)=O)c2)CC1	none (no result: Yeast life ext, BB579 growth dn)
COc1ccc(-n2cc(-c3ccc(Br)cc3)[nH]c2=S)cc1	RAM network inh 9.6 (no result: Yeast life ext, BB579 growth dn)
CC1CCCCC1NCC#CCOc1ccc(Cl)cc1 (stereo unspecified)	none (no result: Yeast life ext, BB579 growth dn)
CC(C)(C)c1n[nH]c2c1CCCC2	Yeast life ext 28.0
COc1ccccc1C(=O)Nc1ccc(Br)cc1C	none (no result: Yeast life ext, BB579 growth dn)
O=C(c1cn(-c2ccccc2)nc1-c1cccs1)N1CCN(c2ccccn2)CC1	none
COc1ccc(C2=NOC(C(=O)Nc3ccc(C)cc3)C2)cc1OC (stereo unspecified)	RAM network inh 9.2
CCOc1ccc2nc(SCc3ccc(CC(=O)O)cc3)c(C#N)cc2c1	RAM network inh 9.5 (no result: Yeast life ext, BB579 growth dn)
O=c1[nH]c(Nc2ccccc2)cc2ccccc12	BB579 growth dn 48
CCOCC(=O)Nc1c(C(=O)Nc2ccc(OC)cc2OC)oc2ccccc12	RAM network inh 10.8
O=C(O)c1nn(-c2ccccc2)nc1-c1nn(-c2ccccc2)nc1C(=O)O	RAM network inh 8.9
CC(C)Sc1nc(N)nc(-c2cccs2)c1C#N	BB579 growth dn 76
Cc1cccc2nc(Cn3c(=O)n(CCCC(=O)NCc4ccco4)c(=O)c4ccccc43)cc(=O)n12	none
Cc1oc2cc(OCC(=O)O)ccc2c(=O)c1Oc1ccccc1	none
O=S(=O)(CCSc1ccccn1)c1nc2ccccc2s1	Yeast life ext 60
O=C1SC(SCc2ccccc2)=N/C1=C\c1ccc(C(=O)O)cc1	none (no result: Yeast life ext, BB579 growth dn)
c1ccc(-c2cc(N3CCOCC3)nc3ccccc23)cc1	Yeast life ext 94
CCOC(=O)C1=C(O)/C(=C/c2ccc(OCC(=O)O)c(OC)c2)SC1=Nc1ccc(OCC)cc1	none
Cn1c(N2CCOCC2)c(/C=N/O)c2ccccc21	none (no result: Yeast life ext, BB579 growth dn)
Cc1ccc(C(C2=C(O)CC(C)(C)CC2=O)C2C(=O)CC(C)(C)CC2=O)o1 (stereo unspecified)	Yeast life ext 44
Cc1cc(C)nc(SCC(=O)c2cc3ccccc3oc2=O)n1	none
CCOCCCNC(=O)C(c1ccc(C)cc1)N(Cc1cccs1)C(=O)CNC(C)=O (stereo unspecified)	none
C=C1C(=O)C=C2CN(C(=O)c3ccccc3)[C@@](Cc3ccc(F)cc3)(C(=O)OC)[C@@H]12	Yeast life ext 43
N#Cc1cccc(NCC(=O)Nc2ccc3c(c2)OCCO3)c1	none (no result: Yeast life ext, BB579 growth dn)
COc1ccc(O)c(-c2cc(-c3cccc(Br)c3)n[nH]2)c1	RAM network inh 10
CC1(C)CC(=O)C(C(C2=C(O)CC(C)(C)CC2=O)c2cccs2)C(=O)C1 (stereo unspecified)	none
O=C(COC(=O)c1ccc(N2CCOCC2)c([N+](=O)[O-])c1)Nc1ccc2c(c1)OCO2	none
COc1cc(C(=O)NCCC(C)C)ccc1OCc1ccc(Cl)cc1Cl	RAM network inh 9.8
COC(=O)C1=C(C)NC(C)=C(C(=O)OC)C1c1ccc2ccccc2n1	none
CC(=O)c1cccc(S(=O)(=O)N2CCCC(c3nc(-c4ccc(C)o4)no3)C2)c1 (stereo unspecified)	RAM network inh 9.3
Cc1ccc(-c2cc(-c3ccccc3C)[nH]n2)c(O)c1	BB579 growth dn 100 (no result: Yeast life ext)
Cc1c(Cl)cccc1Nc1nc(N)nc(CSC(=S)N2CCOCC2)n1	none (no result: Yeast life ext, BB579 growth dn)
O=C(Nc1ccccc1)NC1CCCCC1	Yeast life ext 42
C[C@@H]1O[C@@H](Oc2c(-c3cc(O)c(O)c(O)c3)oc3cc(O)cc(O)c3c2=O)[C@H](O)[C@H](O)[C@H]1O	TNAP inh no acc 52
CN(C)S(=O)(=O)c1ccc(N2CCCC2)c(C(=O)Nc2nc(-c3ccc(F)cc3)cs2)c1	none
O=c1[nH][nH]c(-c2ccccc2O)c1C(C[N+](=O)[O-])c1cccc(Cl)c1 (stereo unspecified)	none
CCN1C(=O)/C(=C\C=C\c2ccccc2[N+](=O)[O-])SC1=S	RAM network inh 8.6 (no result: Yeast life ext, BB579 growth dn)
c1ccc(N(c2ccccc2)c2nc(-n3ccnc3)nc(-n3ccnc3)n2)cc1	BB579 growth dn 92
COc1ccc(CCn2c(-c3ccccc3)nc3c(c(=O)c4ccccc4n3C)c2=O)cc1	Yeast life ext 31
CC(c1ccccc1)N1CCn2c(nc3cc(NC(=O)c4cccs4)ccc32)C1 (stereo unspecified)	Yeast life ext 55
O=C(N/N=C/c1cccc([N+](=O)[O-])c1)c1ccc(COc2ccccc2-c2ccccc2)cc1	none
